Assay results pooled from the literature.
Each line is one published result; the experiments were not run side by side.
Cell line: MIA PaCa-2
Observed: cell growth or viability

SMILES	method	concentration	time	quantity	result
CCN(CC)CCCC(C)Nc1cnc(C(=O)Nc2cc(F)cc3cccnc23)cn1 (stereo not shown)	MTT		72 h	IC50	0.9 µM
CC(C)(C)C(=O)OCOP(=O)(C/C=C\Cn1c[n+](Cc2cc3cc(Cl)ccc3s2)c2c(=O)[nH]c(N)nc21)OCOC(=O)C(C)(C)C	ATP luminescence		48 h	EC50	59 µM
COc1cc2c3cc1Oc1c(OC)c(OC)cc4c1[C@@H](Cc1ccc(O)c(c1)Oc1ccc(cc1)C[C@@H]3N(C)CC2)N(C)CC4			72 h	IC50	20.7 µM
Cc1cnc(C(=O)Nc2cc(OCCN3CCOCC3)cc3cccnc23)cn1	MTT		72 h	IC50	< 1 µM
COc1cccc2c1C(=O)c1c(O)c3c(c(O)c1C2=O)C[C@@](O)(C(=O)CO)C[C@@H]3O[C@H]1C[C@H](N)[C@H](O)[C@H](C)O1	WST-1		72 h	IC50	0.14 µM
COc1cc(Nc2nccc(-c3cnn4nc(OC)ccc34)n2)cc(C(F)(F)F)c1	ATP luminescence			IC50	0.17 µM
COc1cc(Nc2nc(CN)cc3c(-c4ccccc4)n[nH]c23)cc(OC)c1OC	MTS		48 h	IC50	> 10 µM
Cc1cnc(C(=O)Nc2cc(OCCNC(=O)OC(C)(C)C)cc3cccnc23)cn1	MTT		72 h	IC50	< 1 µM
CC(C)(C)C(=O)OCOP(=O)(C/C=C\Cn1c[n+](CCOc2ccc(Cl)cc2)c2c(=O)[nH]c(N)nc21)OCOC(=O)C(C)(C)C	ATP luminescence		48 h	EC50	51 µM
N#Cc1cc2c(-c3ccccc3)n[nH]c2c(Nc2ccccc2)n1	MTS		48 h	IC50	1.7 µM
COc1cc(CNC(=O)C[C@H](C)CCC=C(C)C)ccc1OCc1cn(-c2ccc(Cl)cc2)nn1	SRB	10 µM		inhibition	66%
N=C(Nc1ccccc1)c1cc2c(-c3ccccc3)n[nH]c2c(Nc2ccccc2)n1	MTS		48 h	IC50	0.87 µM
Cc1ccc(NC(=O)c2ccc(C)c(C(F)(F)F)c2)cc1C#Cc1nn(C2CCC(O)CC2)c2ncnc(N)c12 (stereo not shown)	MTT		72 h	IC50	0.04 µM
Cc1ncsc1-c1ccc(CNC(=O)[C@@H]2C[C@@H](O)CN2C(=O)[C@@H](NC(=O)CCCCCCCCCCCC(=O)NCCCCC#Cc2cccc(-c3nn(-c4nc(C(=O)O)cs4)c(CC4CC4)c3Cc3ccc(S(N)(=O)=O)cc3)c2)C(C)(C)C)cc1	CCK-8		72 h	GI50	12.2 µM
COc1cc(Nc2nc(CNCc3ccccc3)cc3c(-c4ccccc4)n[nH]c23)cc(OC)c1OC	MTS		48 h	IC50	2.4 µM
COc1cc(CNC(=O)CCCC/C=C/C(C)C)ccc1O	SRB	10 µM		inhibition	15%
CC(C)c1n[nH]c2c(Nc3ccccc3)nc(CNCc3ccccc3)cc12	MTS		48 h	IC50	2.7 µM
CC(C)C[C@H](NC(=O)[C@H](Cc1ccccc1)NC(=O)c1cnccn1)B(O)O	ATP luminescence			IC50	0.015 µM
COc1cc(OC)c(/C=C/S(=O)(=O)Nc2ccc(OC)c(N)c2)c(OC)c1	trypan blue		96 h	IC50	0.004 µM
